What was measured:
[1] = system: Mus musculus; experiment: Antagonism of nicotine-induced seizures in ICR mouse at 50 mg/kg, sc; type: functional; design: scale not given: the % may be the effect or the level left; settings: route subcutaneous
Procedure, shortened: (§1)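 Mice given saline or analog s.c. 10 min before nicotine. Percentage of animals seizing recorded. Dose-response from at least 4 doses with at least 8 mice per dose; AD50 with confidence limits, or % effect at highest dose.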

[2] = Displacement of [3H]epibatidine from nAChRalpha, beta in rat cerebral cortex; type: tissue-based
Procedure, shortened: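 Washed male rat cerebral cortex homogenate, 3 mg wet weight, in 50 mM Tris pH 7.4 with NaCl, KCl, CaCl2 and MgCl2. 0.5 nM [3H]epibatidine with 10–12 compound concentrations, 1% DMSO final; 300 μM (–)-nicotine defined nonspecific binding. Incubated 4 h at room temperature, then filtered on PEI-soaked GF/B and counted. Nonlinear fit, at least three experiments.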

[3] = system: Mus musculus; experiment: Antagonism of nicotine-induced effect in mouse at 30 mg/kg, sc by hot plate assay; type: functional; design: scale not given: the % may be the effect or the level left; settings: route subcutaneous
Procedure, shortened: (§2)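 Hot plate held at 55.0 C, mice in a 10 cm glass cylinder. Two control latencies taken at least 10 min apart (normal 8–12 s). Latency scored at jump or paw lick. %MPE = (test−control)/(40−control)×100. Analog given s.c. before nicotine; at least 8 mice per dose; % effect at highest dose.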

[4] = system: Mus musculus; experiment: Antagonism of nicotine-induced antinociceptive effect in mouse at 30 mg/kg, sc by tail flick assay; type: functional; design: scale not given: the % may be the effect or the level left; settings: route subcutaneous
Procedure, shortened: (§3)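 Mice given saline or analog s.c. at varied times before nicotine; tail-flick tested 5 min after nicotine. Baseline latency 2–4 s, cutoff 10 s. %MPE = (test−control)/(10−control)×100. 8–12 mice per dose, at least 4 doses; AD50 with confidence limits from dose-response, or % effect at top dose.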

[5] = system: Mus musculus; experiment: Antagonism of nicotine-induced effect in mouse at 20 mg/kg, sc by hot plate assay; type: functional; design: scale not given: the % may be the effect or the level left; settings: route subcutaneous; procedure, shortened: as §2
[6] = system: Mus musculus; experiment: Antagonism of nicotine-induced antinociceptive effect in sc dosed mouse by tail flick assay; type: functional; procedure, shortened: as §3
[7] = system: Mus musculus; experiment: Antagonism of nicotine-induced seizures in sc dosed ICR mouse; type: functional; procedure, shortened: as §1
[8] = target: Neuronal acetylcholine receptor subunit alpha-7 (Rattus norvegicus, UniProt Q05941); experiment: Displacement of [125I]iodoMLA from alpha-7 nAChR in rat cerebral cortex; type: tissue-based
Sequence of Neuronal acetylcholine receptor subunit alpha-7 (Q05941 whole entry): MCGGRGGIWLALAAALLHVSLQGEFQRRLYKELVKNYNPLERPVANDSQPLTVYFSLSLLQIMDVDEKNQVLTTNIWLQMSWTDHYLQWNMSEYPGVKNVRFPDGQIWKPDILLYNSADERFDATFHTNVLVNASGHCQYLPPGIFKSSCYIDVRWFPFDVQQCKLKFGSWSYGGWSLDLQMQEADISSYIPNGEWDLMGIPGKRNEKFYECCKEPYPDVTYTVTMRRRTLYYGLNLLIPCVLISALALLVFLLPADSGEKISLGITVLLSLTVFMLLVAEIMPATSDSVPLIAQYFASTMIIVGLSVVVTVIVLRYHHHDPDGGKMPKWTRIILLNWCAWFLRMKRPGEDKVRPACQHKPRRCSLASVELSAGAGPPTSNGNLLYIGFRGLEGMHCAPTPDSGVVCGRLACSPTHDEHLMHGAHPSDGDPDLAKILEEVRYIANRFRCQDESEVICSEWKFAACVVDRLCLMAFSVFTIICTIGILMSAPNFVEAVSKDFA

Row | Compound | Activity [1] [%] | Ki [2] [µM] | Activity [3] [%] | Activity [4] [%] | Activity [5] [%] | AD50 [6] [mg/kg] | AD50 [7] [mg/kg] | Ki [8] [µM]
1 | CCN1C[C@]2(COC(=O)c3ccccc3N3C(=O)C[C@@H](C)C3=O)CC[C@H](OC)[C@@]34[C@@H]5C[C@H]6[C@H](OC)[C@@H]5[C@](O)(C[C@@H]6OC)[C@](O)([C@@H](OC)[C@H]23)[C@@H]14 | 40 | 0.352 | 0 | 10 |  |  |  | 
2 | CCN1C[C@]2(COC(=O)c3ccccc3N3C(=O)CC(C)(C)C3=O)CC[C@H](OC)C34C2[C@H](OC)[C@](O)(C13)[C@@]1(O)C[C@H](OC)[C@H]2C[C@@H]4[C@@H]1[C@H]2OC |  | 0.602 |  |  | 13 | 1.8 | 10 | 0.00178
3 | CCN1C[C@]2(COC(=O)c3ccccc3N3C(=O)C(C)[C@H](C)C3=O)CC[C@H](OC)C34C2[C@H](OC)[C@](O)(C13)[C@@]1(O)C[C@H](OC)[C@H]2C[C@@H]4[C@@H]1[C@H]2OC (stereo partly drawn) | 0 | 0.321 |  |  | 25 | 7 |  | 0.00246
4 | CCN1C[C@]2(COC(=O)c3ccccc3N3C(=O)C[C@H](C)C3=O)CC[C@H](OC)[C@@]34[C@@H]5C[C@H]6[C@H](OC)[C@@H]5[C@](O)(C[C@@H]6OC)[C@](O)([C@@H](OC)[C@H]23)[C@@H]14 [METHYLLYCACONITINE] |  | 0.739 |  |  | 15 | 12 | 2 | 

Reference: ChEMBL document CHEMBL1144563 (Bioorg Med Chem, 2007)
